The values that follow come from ChEMBL document CHEMBL4385592, “4-Imidazo[2,1-b]thiazole-1,4-DHPs and neuroprotection: preliminary study in hits searching” (Eur J Med Chem, 2019).

Data set [1] has as its target T1, Voltage-gated L-type calcium channel (Homo sapiens, UniProt Q13936+Q13698+Q01668+O60840). In words: Inhibition of voltage-dependent L-type calcium channel in human SH-SY5Y cells assessed as protection against glutamate-induced excitotoxicity by measuring recovery of cell viability at 1 uM measured after 24 hrs by alamar blue-based fluorescence method relative to control. Background: Alamar Blue is a resazurin reagent that responds to reducing activity.

In data set [2] the target is T1, Voltage-gated L-type calcium channel. Kind of data set: Inhibition of voltage-dependent L-type calcium channel in human U373MG cells assessed as protection against oxygen glucose deprivation/reperfusion-induced injury by measuring recovery of cell viability at 1 uM administered at onset of reperfusion period measured after 16 hrs by alamar blue assay relative to control. Format: cell-based. The method in brief: (§1)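 U-373 MG astrocytoma cells seeded at 30000 cells/ml and grown 24 or 48 h (37 °C/5% CO2). OGD: 24 h at 37 °C in glucose-free DMEM pre-bubbled with 95% N2/5% CO2, in a sealed nitrogen-flushed chamber. Then 16 h reperfusion in normal medium; compounds added at reperfusion, diluted from DMSO stock (DMSO ≤0.1%). Viability by alamarBlue, 4 h at 37 °C, fluorescence ex 530–560/em 590 nm. Expressed as % recovery from injury, mean ± S.E. of ≥3 experiments in sixuplicate.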

Data set [3] shares this target. In words: Inhibition of voltage-dependent L-type calcium channel in human U373MG cells assessed as protection against oxygen glucose deprivation/reperfusion-induced injury by measuring recovery of cell viability at 20 uM administered at onset of reperfusion period measured after 16 hrs by alamar blue assay relative to control. Format: cell-based. The method in brief: as §1

Data set [4] has the same target. Kind of data set: Inhibition of voltage-dependent L-type calcium channel in human SH-SY5Y cells assessed as protection against glutamate-induced excitotoxicity by measuring recovery of cell viability at 20 uM measured after 24 hrs by alamar blue-based fluorescence method relative to control.
For data set [5], the target named is T2, Voltage-gated L-type calcium channel (Rattus norvegicus, UniProt P22002+Q02485+P27732). Kind of data set: Inhibition of voltage-dependent L-type calcium channel in Wistar rat brain slices assessed as protection against oxygen glucose deprivation/reperfusion-induced injury by measuring recovery of LDH release at 20 uM administered at onset of reperfusion period measured after 90 mins by spectrophotometric assay relative to control. Particulars: 1.5 h. Further details: scale not given: the % may be the effect or the level left. For orientation: LDH leaks from cells whose membrane has failed.

The target of data set [6] is T2, Voltage-gated L-type calcium channel. Kind of data set: Inhibition of voltage-dependent L-type calcium channel in Wistar rat brain slices assessed as protection against oxygen glucose deprivation/reperfusion-induced injury by measuring recovery of edema formation at 20 uM administered at onset of reperfusion period measured after 90 mins relative to control. Further details: scale not given: the % may be the effect or the level left. The settings on record: 1.5 h.

In data set [7] the test system is Left cardiac atrium. Kind of data set: Negative inotropic activity in guinea pig left atrium assessed as decrease in developed tension at 0.001 to 100 uM relative to control. The format is ADME, tissue-based. The settings on record: Cavia porcellus.
Data set [8] relates to Right cardiac atrium. Kind of data set: Negative chronotropic activity in guinea pig spontaneously beating right atrium assessed as decrease in atrial rate. The format is tissue-based. Particulars: Cavia porcellus.
A short description of data set [9]: Selectivity ratio of EC50 for negative chronotropic activity in guinea pig spontaneously beating right atrium to EC50 for negative inotropic activity in guinea pig left atrium. The format is ADME, tissue-based, Cavia porcellus.
Data set [10] has as its system Left cardiac atrium. Kind of data set: Negative inotropic activity in guinea pig left atrium assessed as decrease in developed tension at 5 x 10^-6 M relative to control. Format: ADME, tissue-based, Cavia porcellus. The settings on record: 5 µM. Further details: scale not given: the % may be the effect or the level left.
In data set [11] the test system is Right cardiac atrium. In words: Negative chronotropic activity in guinea pig spontaneously beating right atrium assessed as decrease in atrial rate at 10^-5 M relative to control. The settings on record: 10 µM. Further details: scale not given: the % may be the effect or the level left. Format: ADME, tissue-based, Cavia porcellus.
Data set [12] relates to Aorta. In words: Inhibition of calcium-induced contraction in K+-depolarized guinea pig aortic strips at 10^-4 M relative to control. Format: tissue-based. The settings on record: Cavia porcellus.
The test system of data set [13] is Aorta. Kind of data set: Inhibition of calcium-induced contraction in K+-depolarized guinea pig aortic strips at 5 x 10^-5 M relative to control. Format: tissue-based. The settings on record: Cavia porcellus.
Data set [14] deals with Left cardiac atrium. In words: Negative inotropic activity in guinea pig left atrium assessed as decrease in developed tension at 10^-6 M relative to control. Format: ADME, tissue-based, Cavia porcellus. Further details: scale not given: the % may be the effect or the level left. The settings on record: 1 µM.
Data set [15] concerns Left cardiac atrium. Kind of data set: Negative inotropic activity in guinea pig left atrium assessed as decrease in developed tension at 10^-5 M relative to control. Further details: scale not given: the % may be the effect or the level left. Particulars: 10 µM.

`COC(=O)C1=C(C)NC(C)=C(C(=O)OC)C1c1c(-c2ccc(C(F)(F)F)cc2)nc2sccn12`: the Activity in data set [1] is 17.5%; in data set [2], less than 5%; in [3] it was less than 5%; in data set [4], 36.6%.
As to `COC(=O)C1=C(C)NC(C)=C(C(=O)OC)C1c1c(-c2ccc(OC(F)(F)F)cc2)nc2sccn12`, the Activity in data set [5] amounted to 93.8%; in data set [6], 93.8%; in data set [1] it was 37.4%; in data set [2], 52.3%; in data set [3] it was 54.2%; in [4], 37.7%.
As to `CCOC(=O)C1=C(C)NC(C)=C(C(=O)OCC)C1c1c(-c2cc(OC)ccc2OC)nc2sccn12`, the Activity is 87% in data set [5]; 75.8% in data set [6]; 42.8% in [1]; 36.6% in data set [2]; 65.7% in [3]; 67.4% in data set [4].
`COC(=O)C1=C(C)NC(C)=C(C(=O)OC)C1c1c(-c2ccccc2OC)nc2sccn12`: the Activity in [1], in [2], in data set [3] and in data set [4] was less than 5% each time.
On to `COC(=O)C1=C(C)NC(C)=C(C(=O)OC)C1c1c(-c2cc(OC)c([N+](=O)[O-])cc2OC)nc2sccn12`, for which the Activity in data set [1] is recorded as 31.5%; in [2], less than 5%; in data set [3], less than 5%; in data set [4] it was 46.3%.
For the molecule `COC(=O)C1=C(C)NC(C)=C(C(=O)OC)C1c1c(-c2cc(OC)ccc2OC)nc2sc(Cl)cn12`, the Activity in [5] stood at 81.3%; in data set [6] it was 91.8%; in data set [1] it was 42%; in [2], 78.8%; in data set [3], 99.6%; in [4], 108.4%.
On to `COC(=O)C1=C(C)NC(C)=C(C(=O)OC)C1c1c(C(F)(F)F)nc2sccn12`, for which the Activity is 79.2% in data set [5]; 105.4% in data set [6]; 44.1% in data set [1]; 73% in data set [2]; 86.7% in [3]; 84.5% in [4].
As to `COC(=O)C1=C(C)NC(C)=C(C(=O)OC)C1c1c(C(F)(F)F)nc2sc(C)cn12`, the Activity in [5] was 100.3%; in data set [6], 63.7%; in data set [1], 35.4%; in data set [2], less than 5%; in data set [3], less than 5%; in data set [4], 44.1%.
As to `COC(=O)C1=C(C)NC(C)=C(C(=O)OC)C1c1c(-c2cccc(OC)c2)nc2sccn12`, the Activity in [1], in data set [2], in data set [3] and in data set [4] was less than 5% each time.
As to `COC(=O)C1=C(C)NC(C)=C(C(=O)OC)C1c1c(-c2ccccc2)nc2scc(C)n12`, the Activity in [5] is on record as 100.65%; in data set [6] it was 82.5%; in data set [1], 85.1%; in [2], less than 5%; in data set [3], less than 5%; in data set [4], 130%.
As for `COC(=O)C1=C(C)NC(C)=C(C(=O)OC)C1c1c(-c2cc(OC)ccc2OC)nc2sccn12`, the Activity in [5] turned out to be 83.9%; in data set [6], 77.6%; in data set [1], 51.9%; in data set [2], 82.9%; in data set [3] it was 96.7%; in data set [4], 99%.
For the molecule `COC(=O)C1=C(C)NC(C)=C(C(=O)OC)C1c1c(-c2c(OC)ccc(OC)c2[N+](=O)[O-])nc2sc(Cl)cn12`, the Activity in [1] was 13.1%; in [2] it was less than 5%; in data set [3], less than 5%; in data set [4], 36.8%.
In general, EC50 refers to the midpoint of the concentration-response curve. The term inhibition denotes the relative decrease from the control value, in per cent. Regarding `C=CCOC(=O)C1=C(C)NC(C)=C(C(=O)OCC=C)C1c1c(-c2cc(OC)c([N+](=O)[O-])cc2OC)nc2sccn12`, the Activity in data set [5] is 51.2%; in data set [6], 82%; in [1], 40.6%; in [2], less than 5%; in data set [3] it was less than 5%; in [10], 96%. In addition, the Activity in [11] was 92%; in [4], 52.3%. Besides, the 50% effective concentration (EC50) was 25 nM in data set [7] and 2380 nM in [8]. In addition, the “Ratio EC50” value in [9] came to 95. In data set [12], the inhibition at 100 µM was determined as 15%.
`CCOC(=O)C1=C(C)NC(C)=C(C(=O)OCC)C1c1c(-c2ccc(Cl)c([N+](=O)[O-])c2)nc2sc(C)cn12`: the Activity in [5] is listed as less than 5%; in data set [6], less than 5%; in data set [1], less than 5%; in data set [2] it was less than 5%; in data set [3] it was less than 5%; in [10], 64%. Moreover, the Activity in [11] is on record as 50%; in data set [4], less than 5%. The EC50 in data set [7] was 190 nM; in data set [8] it was 8480 nM. Further, the Ratio EC50 in data set [9] is 25 to 56. Further, the inhibition at 100 µM in data set [12] was 24%.
Turning to `CCOC(=O)C1=C(C)NC(C)=C(C(=O)OCC)C1c1c(-c2cc(OC)cc(OC)c2)nc2sc(Br)cn12`, the Activity is reported as 14.5% in [5]; 93% in [14]; less than 5% in data set [6]; 17.4% in data set [1]; less than 5% in [2]; 29.6% in data set [3]. For the same molecule, the Activity turned out to be 80% in data set [11] and 42.4% in data set [4]. Also, the inhibition at 50 µM in [13] amounted to 7%. Also, the concentration giving a half-maximal response (EC50) in [7] is 25 nM; in data set [8] it was 640 nM. Moreover, in data set [9], the “Ratio EC50” value is less than 10.
In the case of `CCOC(=O)C1=C(C)NC(C)=C(C(=O)OCC)C1c1c(-c2ccc(F)cc2)nc2sc(Cl)cn12`, the Activity in data set [5] is on record as 61.9%; in [14], 62%; in data set [6], less than 5%; in data set [1], 44.9%; in [2], 32.6%; in [3], 33.7%. Moreover, the Activity in [11] is given as 83%; in data set [4], 47.5%. The 50% effective concentration (EC50) in data set [7] stood at 49 nM; in data set [8], 1730 nM. Moreover, the Ratio EC50 in [9] was 25 to 56. Moreover, in [12], the inhibition at 100 µM came to 3%.
Turning to `CCOC(=O)C1=C(C)NC(C)=C(C(=O)OCC)C1c1c(-c2ccc(OC)c(OC)c2)nc2sc(Br)cn12`, the Activity in data set [5] is listed as 57.8%; in [6], 89.1%; in data set [1], 18.2%; in data set [2] it was 9%; in data set [3], 55.1%; in [10], 39%. For the same molecule, the Activity in data set [11] came to 90%; in [4], 33.4%. Moreover, the inhibition at 50 µM in data set [13] is 5%. Further, in [8], the EC50 amounted to 310 nM.
On to `CCOC(=O)C1=C(C)NC(C)=C(C(=O)OCC)C1c1c(-c2c(F)cccc2F)nc2sccn12`, for which the Activity in [14] is 33%; in data set [1], 19.5%; in data set [2] it was less than 5%; in [3] it was less than 5%; in data set [11] it was 35%; in data set [4], 27.7%. Also, the inhibition at 100 µM in [12] is 28%.
As for `CCOC(=O)C1=C(C)NC(C)=C(C(=O)OCC)C1c1c(-c2cc(OC)ccc2OC)nc2sc(C)cn12`, the Activity is 89% in [15]; less than 5% in data set [1]; less than 5% in data set [2]; less than 5% in [3]; 78% in data set [11]; less than 5% in [4]. The 50% effective concentration (EC50) stood at 250 nM in data set [7] and 4810 nM in data set [8]. Also, in [9], the “Ratio EC50” value is on record as 20. Besides, the inhibition at 100 µM in data set [12] worked out at 43%.
